Test results as given in ChEMBL document CHEMBL1131061, “Design and synthesis of a series of potent and orally bioavailable noncovalent thrombin inhibitors that utilize nonbasic groups in the P1 position” (J Med Chem, 1998).

Assays:
Prothrombin = Prothrombin (Homo sapiens, UniProt P00734); assay: Binding affinity was evaluated on serine protease thrombin.
[1] = Partition coefficient (logP); format: physicochemical; conditions: octanol/water
Procedure, shortened: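 Log P determined experimentally by standard octanol/water partitioning.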

Chymotrypsinogen A [2] = biological target: T1, Chymotrypsinogen A (Bos taurus, UniProt P00766); assay: Binding affinity was evaluated on serine protease Chymotrypsinogen; format: single protein
Serine protease 1 [3] = biological target: T2, Serine protease 1 (Homo sapiens, UniProt P07477); assay: Binding affinity was evaluated on serine protease trypsin.
T2 sequence (P07477 whole entry): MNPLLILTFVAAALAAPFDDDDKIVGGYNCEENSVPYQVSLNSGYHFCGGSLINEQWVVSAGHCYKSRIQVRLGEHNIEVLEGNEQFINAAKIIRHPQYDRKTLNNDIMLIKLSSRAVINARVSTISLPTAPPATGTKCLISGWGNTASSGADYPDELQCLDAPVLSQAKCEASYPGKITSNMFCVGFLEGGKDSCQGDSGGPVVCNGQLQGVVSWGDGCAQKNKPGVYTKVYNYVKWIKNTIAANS

Rattus norvegicus [4] = species: Rattus norvegicus; assay: The final concentration in plasma of rat carotid artery FeCl3 induced thrombosis model; format: ADME, organism-based
Procedure, shortened: (§1)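 Rat carotid artery FeCl₃-induced thrombosis model. Compound in saline vehicle infused iv at 10 μg/kg/min for 120 min before the FeCl₃ insult. Plasma drug concentration measured. Saline vehicle controls run alongside.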

Plasminogen = Plasminogen (Homo sapiens, UniProt P00747); assay: Binding affinity was evaluated on serine protease plasmin.
Chain of Plasminogen (P00747 97-580 limits assumed): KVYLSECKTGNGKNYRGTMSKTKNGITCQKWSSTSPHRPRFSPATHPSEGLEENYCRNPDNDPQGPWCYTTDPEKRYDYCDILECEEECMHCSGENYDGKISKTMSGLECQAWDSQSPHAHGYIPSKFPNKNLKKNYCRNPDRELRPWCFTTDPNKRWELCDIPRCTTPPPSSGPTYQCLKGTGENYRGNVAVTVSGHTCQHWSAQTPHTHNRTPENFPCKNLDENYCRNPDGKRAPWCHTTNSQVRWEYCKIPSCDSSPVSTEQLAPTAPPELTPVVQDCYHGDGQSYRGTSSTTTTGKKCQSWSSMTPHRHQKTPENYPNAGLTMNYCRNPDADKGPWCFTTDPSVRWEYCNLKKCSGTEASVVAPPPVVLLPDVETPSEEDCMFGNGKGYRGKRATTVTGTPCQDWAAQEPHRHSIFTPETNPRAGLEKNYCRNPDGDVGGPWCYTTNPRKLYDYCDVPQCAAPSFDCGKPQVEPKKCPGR
Chain of Plasminogen (P00747 581-810 limits assumed): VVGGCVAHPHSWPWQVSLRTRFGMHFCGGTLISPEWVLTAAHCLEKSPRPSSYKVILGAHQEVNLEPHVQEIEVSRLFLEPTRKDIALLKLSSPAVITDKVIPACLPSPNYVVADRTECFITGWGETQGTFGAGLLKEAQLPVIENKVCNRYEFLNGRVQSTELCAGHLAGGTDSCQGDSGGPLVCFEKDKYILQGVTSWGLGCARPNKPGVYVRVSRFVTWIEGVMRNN

[5] = biological target: Tissue-type plasminogen activator (Homo sapiens, UniProt P00750); assay: Binding affinity was evaluated on serine protease TPA.
Chain of Tissue-type plasminogen activator (P00750 whole entry): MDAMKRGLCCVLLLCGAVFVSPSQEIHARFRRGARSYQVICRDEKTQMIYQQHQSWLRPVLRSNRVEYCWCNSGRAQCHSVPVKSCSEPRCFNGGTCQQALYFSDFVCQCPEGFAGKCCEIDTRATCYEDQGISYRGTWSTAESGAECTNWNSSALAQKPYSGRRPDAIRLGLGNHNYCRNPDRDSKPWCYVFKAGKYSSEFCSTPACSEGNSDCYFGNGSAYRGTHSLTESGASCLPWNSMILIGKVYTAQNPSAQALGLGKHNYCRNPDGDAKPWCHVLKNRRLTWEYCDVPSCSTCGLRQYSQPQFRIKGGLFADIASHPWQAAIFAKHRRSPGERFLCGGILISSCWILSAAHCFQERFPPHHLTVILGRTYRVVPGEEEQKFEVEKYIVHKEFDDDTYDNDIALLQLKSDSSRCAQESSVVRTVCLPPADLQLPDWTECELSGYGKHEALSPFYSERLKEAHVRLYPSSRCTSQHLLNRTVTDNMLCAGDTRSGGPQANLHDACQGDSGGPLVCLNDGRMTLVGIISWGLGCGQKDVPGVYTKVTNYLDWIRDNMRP

Plasma kallikrein = Plasma kallikrein (Homo sapiens, UniProt P03952); assay: Binding affinity was evaluated on serine protease plasma kallikrein.; format: cell-free
Chain of Plasma kallikrein (P03952 20-390 limits assumed): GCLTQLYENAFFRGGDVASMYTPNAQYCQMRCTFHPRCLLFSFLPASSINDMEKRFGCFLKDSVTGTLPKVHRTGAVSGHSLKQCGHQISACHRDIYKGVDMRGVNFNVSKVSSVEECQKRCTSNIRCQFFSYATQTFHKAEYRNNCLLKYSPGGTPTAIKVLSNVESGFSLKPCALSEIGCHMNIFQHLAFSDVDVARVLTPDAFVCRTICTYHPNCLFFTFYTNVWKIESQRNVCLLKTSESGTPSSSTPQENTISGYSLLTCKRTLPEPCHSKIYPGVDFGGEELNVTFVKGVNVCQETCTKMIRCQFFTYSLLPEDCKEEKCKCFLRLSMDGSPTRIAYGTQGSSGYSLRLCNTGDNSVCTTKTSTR
Chain of Plasma kallikrein (P03952 391-638 limits assumed): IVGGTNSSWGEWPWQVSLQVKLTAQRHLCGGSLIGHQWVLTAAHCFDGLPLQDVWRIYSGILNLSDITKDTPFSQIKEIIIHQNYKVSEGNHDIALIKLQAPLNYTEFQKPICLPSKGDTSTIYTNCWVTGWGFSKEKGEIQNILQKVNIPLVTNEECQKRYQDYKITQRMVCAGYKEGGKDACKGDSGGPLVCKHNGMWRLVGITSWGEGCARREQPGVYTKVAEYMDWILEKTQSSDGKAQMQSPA

[6] = Oral bioavailability in rats when dosed in a suspension of 1% methocel; format: ADME, organism-based; conditions: rat, in vivo
Procedure, shortened: (§2)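 Fasted animals (24 h without food). Oral dose by gavage as a 1% methocel suspension. Intravenous dose given by indwelling jugular vein cannula in rat and by peripheral venipuncture in dog and cynomolgus monkey, in saline or 20% PEG 200. iv/po doses in mg/kg: rat 2/10, 5/20 or 5/12; dog 2/5 or 1/5; monkey 1/5. F (%) is the mean of at least three determinations.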

Homo sapiens [7] = species: Homo sapiens; assay: Concentration of compound in plasma required to double the activated partial thromboplastin time in human measured as 2(APTT) value; format: functional, cell-free
Procedure, shortened: (§3)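 2 × APTT is the inhibitor concentration in plasma required to double the activated partial thromboplastin time.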

Homo sapiens [8] = species: Homo sapiens; assay: % Free drug present in human plasma.; format: ADME, organism-based
[9] = Oral bioavailability in rat when dosed in a suspension of 1% methocel; format: ADME, organism-based; conditions: in vivo; procedure, shortened: as §2
Rattus norvegicus [10] = species: Rattus norvegicus; assay: (§4) % Free drug present in rat plasma.; format: ADME, organism-based
Rattus norvegicus [11] = species: Rattus norvegicus; assay: Concentration of compound in plasma required to double the activated partial thromboplastin time in rat measured as 2(APTT) value; format: functional, cell-free; procedure, shortened: as §3
[12] = The concentration in plasma; format: ADME, cell-free; procedure, shortened: as §1
[13] = Oral bioavailability in cynomolgus monkey (dosed in a suspension of 1% methocel); format: ADME, organism-based, Macaca fascicularis; conditions: in vivo; procedure, shortened: as §2
[14] = Oral bioavailability in cynomolgus monkey (dose 5 mg/kg); format: ADME, organism-based, Macaca fascicularis; conditions: in vivo; procedure, shortened: as §2
Rattus norvegicus [15] = species: Rattus norvegicus; assay: as §4; format: functional
[16] = Oral bioavailability in dog (dosed in a suspension of 1% methocel); format: ADME, organism-based, Canis lupus familiaris; conditions: in vivo; procedure, shortened: as §2
[17] = The 2(APTT) value is defined as the concentration of compound in plasma required to double the activated partial thromboplastin time in human; format: functional; procedure, shortened: as §3
Serine protease 1 [18] = biological target: T2, Serine protease 1; assay: Selectivity was evaluated as the binding affinity between thrombin versus trypsin.
Chymotrypsinogen A [19] = biological target: T1, Chymotrypsinogen A; assay: Selectivity was evaluated as the binding affinity between thrombin versus Chymotrypsinogen

Row | Compound | Ki (Prothrombin) [µM] | logP [1] | Ki (Chymotrypsinogen A [2]) [µM] | Ki (Serine protease 1 [3]) [µM] | concentration (Rattus norvegicus [4]) [nM] | Ki (Plasminogen) [µM] | Ki [5] [µM] | Ki (Plasma kallikrein) [µM] | Concentration (Homo sapiens [7]) [µM] | Free (Homo sapiens [8]) [%] | bioavailability [9] [%] | Concentration (Rattus norvegicus [11]) [µM] | further results
1 | N[C@@H](C(=O)N1CCC[C@H]1C(=O)NCc1cc(Cl)ccc1Cl)C1CCCCC1 | 0.005 | 2.63 | 49 | 29 | 329 | 691 | 19 | 586 | 0.95 | 4 | 23 |  | Free (Rattus norvegicus [10]): 9%
2 | NC(=O)COc1ccc(Cl)cc1CNC(=O)[C@@H]1CCCN1C(=O)[C@H](N)C1CCCCC1 | 0.0005 | 1.96 | 131 | 9 | 726 | 152 | 11 | 816 | 0.25 | 26 |  | 0.31 | Free (Rattus norvegicus [10]): 7%
3 | CCNC(=O)COc1ccc(Cl)cc1CNC(=O)[C@@H]1CCCN1C(=O)[C@H](N)C1CCCCC1 |  | 2.07 | 71 | 23 |  |  |  |  | 0.41 | 15 | 10 | 0.38 | concentration [12]: 794 nM; bioavailability [13]: 63%; bioavailability [14]: 63%; Free (Rattus norvegicus [15]): 14%; bioavailability [16]: 40%
4 | N[C@@H](C(=O)N1CCC[C@H]1C(=O)NCc1cc(Cl)ccc1O)C1CCCCC1 | 0.0025 |  |  |  |  |  |  |  |  |  |  |  | 
5 | CC1CNc2c(cccc2S(=O)(=O)N[C@@H](CCCNC(=N)N)C(=O)N2CCC(C)C[C@@H]2C(=O)O)C1 (single isomer, unassigned) [ARGATROBAN] |  |  |  |  |  |  |  |  |  |  |  |  | 2*APTT [17]: 0.28 µM
6 | NC(C(=O)N1CCC[C@H]1C(=O)NCc1cc(Cl)ccc1Cl)C(c1ccccc1)c1ccccc1 (stereo partly specified) |  | > 3.1 |  |  |  |  |  |  |  |  |  |  | Ki (Serine protease 1 [18]): 7 µM; Ki (Chymotrypsinogen A [19]): > 50 µM; bioavailability [16]: 45%
7 | N[C@@H](C(=O)N1CCC[C@H]1C(=O)NCc1cc(Cl)ccc1OCC(=O)NC1CC1)C1CCCCC1 |  | 2.04 | 67 | 18 |  | 113 | 36 | 79 | 0.35 | 12 | 20 | 0.42 | bioavailability [13]: 34%; bioavailability [14]: 34%; Free (Rattus norvegicus [15]): 11%

Now from value to compound, other results behind:

Row | Ki (Prothrombin) [µM] | Compound | logP [1] | Ki (Chymotrypsinogen A [2]) [µM] | Ki (Serine protease 1 [3]) [µM] | concentration (Rattus norvegicus [4]) [nM] | Ki (Plasminogen) [µM] | Ki [5] [µM] | Ki (Plasma kallikrein) [µM] | Concentration (Homo sapiens [7]) [µM] | Free (Homo sapiens [8]) [%] | bioavailability [9] [%] | Concentration (Rattus norvegicus [11]) [µM] | further results
8 | 0.00031 | CCN(CC)C(=O)CN[C@@H](C(=O)N1CCC[C@H]1C(=O)NCc1cc(Cl)ccc1Cl)C1CCCCC1 | 2.67 | 174 | 27 | 245 | 244 | 29 | 399 |  |  |  |  | bioavailability [6]: 10%
9 | 0.02 | CCN(CC)C(=O)CN[C@@H](C(=O)N1CCC[C@H]1C(=O)NCc1ccccc1Cl)C1CCCCC1 |  |  |  |  |  |  |  |  |  |  |  | 
10 | 0.00045 | CCOC(=O)COc1ccc(Cl)cc1CNC(=O)[C@@H]1CCCN1C(=O)[C@H](N)C1CCCCC1 |  |  |  |  |  |  |  |  |  |  |  | 
